{"source": "ChEMBL document CHEMBL5550111", "about": "“Design, synthesis and biological evaluation of aryloxy thiophosphoramidate triesters of anticancer nucleoside analogues” (Bioorg Med Chem, 2024)", "key": {"[1]": {"test_system": "RL", "test": "Cytotoxicity against human RL cells assessed as inhibition of cell viability incubated for 72 hrs by MTS assay", "assay_type": "functional, cell-based", "in_short": "(§1)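 Cells seeded at 0.5 to 100 × 10^3 per well the day before treatment, then exposed for 72 h to 9 serial concentrations (3.16-fold dilutions, top 198 μM), in duplicate. MTS added for a final 4 h at 37 °C and absorbance read. IC50 is the concentration giving 50% loss of viability. MI% is the maximum inhibition over the tested range.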"}, "[2]": {"test_system": "5637", "test": "Cytotoxicity against human 5637 cells assessed as maximum inhibition of cell viability upto 198 uM incubated for 72 hrs by MTS assay relative to control", "assay_type": "functional", "conditions": "up to 198 µM", "in_short": "(§2)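 Cells seeded at 0.5 to 100 × 10^3 per well the day before drug addition, then exposed to compound for 72 h. MTS added afterwards, with a further 4 h at 37 °C, and absorbance read. Tested in duplicate at 9 serial 3.16-fold dilutions, top concentration 198 μM. MI% is the maximum inhibition of viability across the tested range.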"}, "[3]": {"test_system": "COLO 205", "test": "Cytotoxicity against human COLO 205 cells assessed as maximum inhibition of cell viability upto 198 uM incubated for 72 hrs by MTS assay relative to control", "assay_type": "functional", "conditions": "up to 198 µM", "in_short": "as §2"}, "[4]": {"test_system": "K562", "test": "Cytotoxicity against human K562 cells assessed as maximum inhibition of cell viability upto 198 uM incubated for 72 hrs by MTS assay relative to control", "assay_type": "functional", "conditions": "up to 198 µM", "in_short": "as §2"}, "[5]": {"test_system": "KG-1", "test": "Cytotoxicity against human KG-1 cells assessed as maximum inhibition of cell viability upto 198 uM incubated for 72 hrs by MTS assay relative to control", "assay_type": "functional", "conditions": "up to 198 µM", "in_short": "as §2"}, "[6]": {"test_system": "HT-29", "test": "Cytotoxicity against human HT-29 cells assessed as inhibition of cell viability incubated for 72 hrs by MTS assay", "assay_type": "functional, cell-based", "conditions": "HT-29, 72 h", "in_short": "as §1"}, "[7]": {"test_system": "PC-3", "test": "Cytotoxicity against human PC-3 cells assessed as maximum inhibition of cell viability upto 198 uM incubated for 72 hrs by MTS assay relative to control", "assay_type": "functional", "conditions": "up to 198 µM", "in_short": "as §2"}, "[8]": {"test_system": "MOLT-4", "test": "Cytotoxicity against human MOLT-4 cells assessed as inhibition of cell viability incubated for 72 hrs by MTS assay", "assay_type": "functional, cell-based", "conditions": "MOLT-4, 72 h", "in_short": "as §1"}, "[9]": {"test_system": "MCF7", "test": "Cytotoxicity against human MCF7 cells assessed as inhibition of cell viability incubated for 72 hrs by MTS assay", "assay_type": "functional, cell-based", "conditions": "MCF7, 72 h"}, "[10]": {"test_system": "COLO 205", "test": "Cytotoxicity against human COLO 205 cells assessed as inhibition of cell viability incubated for 72 hrs by MTS assay", "assay_type": "functional, cell-based", "conditions": "COLO 205, 72 h", "in_short": "as §1"}, "[11]": {"test_system": "RL", "test": "Cytotoxicity against human RL cells assessed as maximum inhibition of cell viability upto 198 uM incubated for 72 hrs by MTS assay relative to control", "assay_type": "functional", "conditions": "up to 198 µM", "in_short": "as §2"}, "[12]": {"test_system": "5637", "test": "Cytotoxicity against human 5637 cells assessed as inhibition of cell viability incubated for 72 hrs by MTS assay", "assay_type": "functional, cell-based", "conditions": "Homo sapiens, 5637, 72 h", "in_short": "as §1"}, "[13]": {"test": "Cytotoxicity against human ACHN-luc2 cells assessed as inhibition of cell viability incubated for 72 hrs by MTS assay", "assay_type": "functional, cell-based", "conditions": "ACHN-luc2, 72 h", "in_short": "as §1"}, "[14]": {"test_system": "MIA PaCa-2", "test": "Cytotoxicity against human MIA PaCa-2 cells assessed as maximum inhibition of cell viability upto 198 uM incubated for 72 hrs by MTS assay relative to control", "assay_type": "functional", "conditions": "up to 198 µM", "in_short": "as §2"}, "[15]": {"test_system": "MIA PaCa-2", "test": "Cytotoxicity against human MIA PaCa-2 cells assessed as inhibition of cell viability incubated for 72 hrs by MTS assay", "assay_type": "functional, cell-based", "conditions": "MIA PaCa-2, 72 h", "in_short": "as §1"}, "[16]": {"test_system": "A498", "test": "Cytotoxicity against human A498 cells assessed as maximum inhibition of cell viability upto 198 uM incubated for 72 hrs by MTS assay relative to control", "assay_type": "functional", "conditions": "up to 198 µM", "in_short": "as §2"}, "[17]": {"test_system": "MOLT-4", "test": "Cytotoxicity against human MOLT-4 cells assessed as maximum inhibition of cell viability upto 198 uM incubated for 72 hrs by MTS assay relative to control", "assay_type": "functional", "conditions": "up to 198 µM", "in_short": "as §2"}, "[18]": {"test_system": "KG-1", "test": "Cytotoxicity against human KG-1 cells assessed as inhibition of cell viability incubated for 72 hrs by MTS assay", "assay_type": "functional, cell-based", "conditions": "KG-1, 72 h", "in_short": "as §1"}, "[19]": {"test_system": "HepG2", "test": "Cytotoxicity against human HepG2 cells assessed as inhibition of cell viability incubated for 72 hrs by MTS assay", "assay_type": "functional, cell-based", "conditions": "HepG2, 72 h", "in_short": "as §1"}, "[20]": {"test_system": "HL-60", "test": "Cytotoxicity against human HL-60 cells assessed as inhibition of cell viability incubated for 72 hrs by MTS assay", "assay_type": "functional, cell-based", "conditions": "HL-60, 72 h", "in_short": "as §1"}, "[21]": {"test_system": "HL-60", "test": "Cytotoxicity against human HL-60 cells assessed as maximum inhibition of cell viability upto 198 uM incubated for 72 hrs by MTS assay relative to control", "assay_type": "functional", "conditions": "up to 198 µM", "in_short": "as §2"}, "[22]": {"test_system": "HepG2", "test": "Cytotoxicity against human HepG2 cells assessed as maximum inhibition of cell viability upto 198 uM incubated for 72 hrs by MTS assay relative to control", "assay_type": "functional", "conditions": "up to 198 µM", "in_short": "as §2"}, "[23]": {"test": "Cytotoxicity against human T24/83 cells assessed as maximum inhibition of cell viability upto 198 uM incubated for 72 hrs by MTS assay relative to control", "assay_type": "functional", "conditions": "up to 198 µM", "in_short": "as §2"}, "[24]": {"test_system": "K562", "test": "Cytotoxicity against human K562 cells assessed as inhibition of cell viability incubated for 72 hrs by MTS assay", "assay_type": "functional, cell-based", "conditions": "K562, 72 h", "in_short": "as §1"}, "[25]": {"test_system": "MDA-MB-231", "test": "Cytotoxicity against human MDA-MB-231 cells assessed as maximum inhibition of cell viability upto 198 uM incubated for 72 hrs by MTS assay relative to control", "assay_type": "functional", "conditions": "up to 198 µM", "in_short": "as §2"}, "[26]": {"test": "Cytotoxicity against human ACHN-luc2 cells assessed as maximum inhibition of cell viability upto 198 uM incubated for 72 hrs by MTS assay relative to control", "assay_type": "functional", "conditions": "up to 198 µM", "in_short": "as §2"}, "[27]": {"test_system": "A498", "test": "Cytotoxicity against human A498 cells assessed as inhibition of cell viability incubated for 72 hrs by MTS assay", "assay_type": "functional, cell-based", "conditions": "A498, 72 h", "in_short": "as §1"}, "[28]": {"test_system": "MCF7", "test": "Cytotoxicity against human MCF7 cells assessed as maximum inhibition of cell viability upto 198 uM incubated for 72 hrs by MTS assay relative to control", "assay_type": "functional", "conditions": "up to 198 µM", "in_short": "as §2"}, "[29]": {"test_system": "CAKI-2", "test": "Cytotoxicity against human CAKI-2 cells assessed as maximum inhibition of cell viability upto 198 uM incubated for 72 hrs by MTS assay relative to control", "assay_type": "functional", "conditions": "up to 198 µM", "in_short": "as §2"}, "[30]": {"test_system": "CAKI-2", "test": "Cytotoxicity against human CAKI-2 cells assessed as inhibition of cell viability incubated for 72 hrs by MTS assay", "assay_type": "functional, cell-based", "conditions": "CAKI-2, 72 h", "in_short": "as §1"}, "[31]": {"test_system": "MDA-MB-231", "test": "Cytotoxicity against human MDA-MB-231 cells assessed as inhibition of cell viability incubated for 72 hrs by MTS assay", "assay_type": "functional, cell-based", "conditions": "MDA-MB-231, 72 h", "in_short": "as §1"}, "[32]": {"test_system": "PC-3", "test": "Cytotoxicity against human PC-3 cells assessed as inhibition of cell viability incubated for 72 hrs by MTS assay", "assay_type": "functional, cell-based", "conditions": "PC-3, 72 h", "in_short": "as §1"}, "[33]": {"test": "Cytotoxicity against human T24/83 cells assessed as inhibition of cell viability incubated for 72 hrs by MTS assay", "assay_type": "functional, cell-based", "conditions": "T24/83, 72 h", "in_short": "as §1"}, "[34]": {"test_system": "HT-29", "test": "Cytotoxicity against human HT-29 cells assessed as maximum inhibition of cell viability upto 198 uM incubated for 72 hrs by MTS assay relative to control", "assay_type": "functional", "conditions": "up to 198 µM", "in_short": "as §2"}}}
{"smiles": "C[C@H](NP(=O)(OC[C@@H]1C[C@@H](O)[C@H](n2cnc3c(N)ncnc32)O1)Oc1ccccc1)C(=O)OCc1ccccc1", "note": "(some centres undefined) [FOSDESDENOSINE SIPALABENAMIDE]", "values": [{"measurement": "IC50", "setting": "[1]", "result": 34.6, "unit": "µM"}, {"measurement": "Imax", "setting": "[2]", "result": 100, "unit": "%"}, {"measurement": "Imax", "setting": "[3]", "result": 87, "unit": "%"}, {"measurement": "Imax", "setting": "[4]", "result": 83, "unit": "%"}, {"measurement": "Imax", "setting": "[5]", "result": 92, "unit": "%"}, {"measurement": "IC50", "setting": "[6]", "result": 9.47, "unit": "µM"}, {"measurement": "Imax", "setting": "[7]", "result": 74, "unit": "%"}, {"measurement": "IC50", "setting": "[8]", "result": 4.67, "unit": "µM"}, {"measurement": "IC50", "setting": "[9]", "result": 3.69, "unit": "µM"}, {"measurement": "IC50", "setting": "[10]", "result": 27.8, "unit": "µM"}, {"measurement": "Imax", "setting": "[11]", "result": 94, "unit": "%"}, {"measurement": "IC50", "setting": "[12]", "result": 47.5, "unit": "µM"}, {"measurement": "IC50", "setting": "[13]", "result": 112, "unit": "µM"}, {"measurement": "Imax", "setting": "[14]", "result": 95, "unit": "%"}, {"measurement": "IC50", "setting": "[15]", "result": 7.41, "unit": "µM"}, {"measurement": "Imax", "setting": "[16]", "result": 82, "unit": "%"}, {"measurement": "Imax", "setting": "[17]", "result": 96, "unit": "%"}, {"measurement": "IC50", "setting": "[18]", "result": 23.5, "unit": "µM"}, {"measurement": "IC50", "setting": "[19]", "result": 25.2, "unit": "µM"}, {"measurement": "IC50", "setting": "[20]", "result": 38.4, "unit": "µM"}, {"measurement": "Imax", "setting": "[21]", "result": 101, "unit": "%"}, {"measurement": "Imax", "setting": "[22]", "result": 80, "unit": "%"}, {"measurement": "Imax", "setting": "[23]", "result": 92, "unit": "%"}, {"measurement": "IC50", "setting": "[24]", "result": 10.3, "unit": "µM"}, {"measurement": "Imax", "setting": "[25]", "result": 79, "unit": "%"}, {"measurement": "Imax", "setting": "[26]", "result": 62, "unit": "%"}, {"measurement": "IC50", "setting": "[27]", "result": 58.1, "unit": "µM"}, {"measurement": "Imax", "setting": "[28]", "result": 90, "unit": "%"}, {"measurement": "Imax", "setting": "[29]", "result": 78, "unit": "%"}, {"measurement": "IC50", "setting": "[30]", "result": 102, "unit": "µM"}, {"measurement": "IC50", "setting": "[31]", "result": 19.4, "unit": "µM"}, {"measurement": "IC50", "setting": "[32]", "result": 51.2, "unit": "µM"}, {"measurement": "IC50", "setting": "[33]", "result": 31.4, "unit": "µM"}, {"measurement": "Imax", "setting": "[34]", "result": 96, "unit": "%"}]}
